Assay results pooled from the literature.
Each line is one published result; the experiments were not run side by side. Values after ≈ are worked out from the molar mass of the structure shown.

Compound	tested on	test	test system	conditions	quantity	result
COc1ccc(-c2cc(-c3ccc4oc(=O)cc(C)c4c3O)nc(N)n2)cc1	KB	cell growth or viability, MTT		8 µg/mL, 72 h	inhibition	0%
COC(=O)COc1ccc(NC(=O)C2(c3ccc(Cl)c(Cl)c3)CC2)cc1	U-937	cell growth or viability, ATP luminescence		72 h	GI50	3 µM
Cc1cc(=O)oc2ccc(-c3cc(-c4cccc(Cl)c4)nc(N)n3)c(O)c12	KB	cell growth or viability, MTT		8 µg/mL, 72 h	inhibition	5%
CCCCCCCCCCCCCCN1CCN(CC(O)(Cn2cncn2)c2ccc(F)cc2F)CC1 (centres unmarked)	Pichia kudriavzevii	microbial growth, broth dilution	ATCC6258	48 h	MIC	0.975 µg/mL (≈ 1.88 µM)
Clc1ccccc1C(c1ccccc1)(c1ccccc1)n1ccnc1	Fusarium solani	microbial growth, disc diffusion		20000 µg/mL	inhibition zone	23 mm
COC(=O)COc1ccc(NC(=O)C2(c3ccccc3)CC2)cc1	U-937	cell growth or viability, ATP luminescence		72 h	GI50	4.2 µM
C[C@@H](c1ncncc1F)[C@](O)(Cn1cncn1)c1ccc(F)cc1F	Acanthamoeba quina	parasite growth, resazurin		7 days	IC50	24.1 µM
COC(=O)COc1ccc(NC(=O)C2(c3ccc(Cl)cc3)CC2)cc1	U-937	cell growth or viability, ATP luminescence		72 h	GI50	3.9 µM
C[C@@H]1[C@H](O)[C@@H](C)/C=C/C=C/C=C/C=C/C=C/C=C/C=C/[C@H](O[C@@H]2O[C@H](C)[C@@H](O)[C@H](N)[C@@H]2O)C[C@@H]2O[C@](O)(C[C@@H](O)C[C@@H](O)[C@H](O)CC[C@@H](O)C[C@@H](O)CC(=O)O[C@H]1C)C[C@H](O)[C@H]2C(=O)O	Pichia kudriavzevii	microbial growth	ATCC6258		MIC	1.25 µg/mL (≈ 1.35 µM)
C[C@@H]1[C@H](O)[C@@H](C)/C=C/C=C/C=C/C=C/C=C/C=C/C=C/[C@H](O[C@@H]2O[C@H](C)[C@@H](O)[C@H](N)[C@@H]2O)C[C@@H]2O[C@](O)(C[C@@H](O)C[C@@H](O)[C@H](O)CC[C@@H](O)C[C@@H](O)CC(=O)O[C@H]1C)C[C@H](O)[C@H]2C(=O)O	Pichia kudriavzevii	microbial growth	ATCC6258		IC50	0.56 µM
Cc1cc(=O)oc2ccc(-c3cc(-c4ccc(Br)cc4)nc(N)n3)c(O)c12	KB	cell growth or viability, MTT		8 µg/mL, 72 h	inhibition	2%
CCCCCN1CCNCC1	Pichia kudriavzevii	microbial growth, broth dilution	ATCC6258	48 h	MIC	> 31.3 µg/mL
Cc1cc(=O)oc2ccc(-c3cc(-c4ccc(Cl)cc4)nc(N)n3)c(O)c12	KB	cell growth or viability, MTT		128 µg/mL, 72 h	inhibition	60%
COC(=O)COc1ccc(NC(=O)C2(c3cccc(C)c3)CC2)cc1	U-937	cell growth or viability, ATP luminescence		72 h	GI50	> 200 µM
